The source made the active and inactive calls. The rule behind the calls is not given here.

The values that follow come from ChEMBL document CHEMBL1795327, “Novel 4-phenylpiperidine-2,6-dione derivatives. Ligands for α₁-adrenoceptor subtypes” (Eur J Med Chem, 2011).

In experiment [1] the target is T1, Alpha-1D adrenergic receptor (Homo sapiens, UniProt P25100).
T1 sequence (P25100 whole entry): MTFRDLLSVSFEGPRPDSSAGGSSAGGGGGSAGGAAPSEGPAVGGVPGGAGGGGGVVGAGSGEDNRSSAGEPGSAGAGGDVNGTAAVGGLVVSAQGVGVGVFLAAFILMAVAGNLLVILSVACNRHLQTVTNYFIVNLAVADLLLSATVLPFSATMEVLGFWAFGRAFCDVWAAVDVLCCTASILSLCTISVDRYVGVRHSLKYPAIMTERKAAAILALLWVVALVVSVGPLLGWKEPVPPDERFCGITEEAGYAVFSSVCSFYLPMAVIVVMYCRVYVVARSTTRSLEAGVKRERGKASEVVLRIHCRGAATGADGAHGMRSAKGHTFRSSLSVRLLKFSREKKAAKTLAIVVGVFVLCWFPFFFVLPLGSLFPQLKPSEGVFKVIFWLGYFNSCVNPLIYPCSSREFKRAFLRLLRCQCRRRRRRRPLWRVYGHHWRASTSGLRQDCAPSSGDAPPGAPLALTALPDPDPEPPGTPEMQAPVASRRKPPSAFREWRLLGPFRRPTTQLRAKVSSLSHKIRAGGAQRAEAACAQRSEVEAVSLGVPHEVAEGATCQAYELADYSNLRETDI
As to the kind of experiment: Displacement of [125I]BE-2254 from human adrenergic Alpha-1D receptor expressed in HEK293 cells. The format is cell-based. An outline of the steps: (§1)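 Membranes came from HEK293 cells stably expressing human α1A-, α1B- or α1D-AR, selected with geneticin. Cells were washed in PBS pH 7.6, homogenized, and spun at 30,000 × g for 10 min. The radioligand was [125I]BE 2254. Affinities are pKi, given as mean ± SE of three experiments run in duplicate.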

The target of experiment [2] is T2, Alpha-1B adrenergic receptor (Homo sapiens, UniProt P35368).
T2 sequence (P35368 whole entry): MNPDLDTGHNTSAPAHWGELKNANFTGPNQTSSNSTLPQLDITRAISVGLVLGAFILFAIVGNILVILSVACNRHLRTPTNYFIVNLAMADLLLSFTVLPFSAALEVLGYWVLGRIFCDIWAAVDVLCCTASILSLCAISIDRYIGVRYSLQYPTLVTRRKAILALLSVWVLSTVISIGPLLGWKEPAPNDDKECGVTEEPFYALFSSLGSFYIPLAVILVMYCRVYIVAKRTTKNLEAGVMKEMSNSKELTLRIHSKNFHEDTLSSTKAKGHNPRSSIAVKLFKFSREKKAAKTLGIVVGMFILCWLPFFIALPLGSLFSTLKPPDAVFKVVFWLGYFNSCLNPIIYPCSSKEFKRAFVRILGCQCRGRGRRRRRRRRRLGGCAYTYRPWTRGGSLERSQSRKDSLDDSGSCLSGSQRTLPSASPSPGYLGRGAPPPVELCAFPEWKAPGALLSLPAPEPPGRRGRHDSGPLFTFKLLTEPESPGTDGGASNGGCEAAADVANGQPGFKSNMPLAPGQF
As to the kind of experiment: Displacement of [125I]BE-2254 from human adrenergic Alpha-1B receptor expressed in HEK293 cells. The format is cell-based. In short, it runs like this: as §1

Experiment [3] deals with T3, Alpha-1A adrenergic receptor (Homo sapiens, UniProt P35348).
T3 sequence (P35348 whole entry): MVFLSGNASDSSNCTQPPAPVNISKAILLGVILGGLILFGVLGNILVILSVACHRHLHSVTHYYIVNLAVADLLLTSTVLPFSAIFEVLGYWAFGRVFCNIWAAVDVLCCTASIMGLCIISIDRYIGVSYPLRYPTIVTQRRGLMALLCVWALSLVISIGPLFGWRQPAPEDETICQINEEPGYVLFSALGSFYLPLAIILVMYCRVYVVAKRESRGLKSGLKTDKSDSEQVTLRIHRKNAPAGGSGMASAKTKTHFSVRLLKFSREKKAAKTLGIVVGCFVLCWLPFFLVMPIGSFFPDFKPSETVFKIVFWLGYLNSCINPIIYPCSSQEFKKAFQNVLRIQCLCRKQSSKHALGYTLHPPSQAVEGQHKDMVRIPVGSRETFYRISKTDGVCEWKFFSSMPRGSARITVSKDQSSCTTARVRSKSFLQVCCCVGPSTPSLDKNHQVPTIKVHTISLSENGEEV
The experiment is described as follows: Displacement of [125I]BE-2254 from human adrenergic alpha1A receptor expressed in HEK293 cells. The format is cell-based. An outline of the steps: as §1

Experiment [4] addresses T4, Alpha-1B adrenergic receptor (Homo sapiens) (UniProt P35368).
T4 sequence (whole entry): T2 sequence (P35368 whole entry)
As to the kind of experiment: Antagonist activity at human adrenergic Alpha-1B receptor expressed in HEK293 cells assessed as [3H]inositol phosphate formation at 10 uM by scintillation counting. Type of experiment: functional, cell-based. In short, it runs like this:
(§2)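 Stably transfected HEK293 cells expressing human α1A-, α1B- or α1D-AR were labelled with myo-[3H]inositol and moved to Krebs Ringer bicarbonate buffer containing LiCl. They were incubated 60 min with or without NE, in the presence or absence of test compound. After a formic acid stop and sonication, [3H]InsPs were separated by anion-exchange chromatography and counted by scintillation.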

The target of experiment [5] is T5, Alpha-1D adrenergic receptor (Homo sapiens) (UniProt P25100).
T5 sequence (whole entry): T1 sequence (P25100 whole entry)
As to the kind of experiment: Antagonist activity at human adrenergic Alpha-1D receptor expressed in HEK293 cells assessed as [3H]inositol phosphate formation at 10 uM by scintillation counting. The format is functional, cell-based. In short, it runs like this:
as §2

In experiment [6] the target is T6, Alpha-1A adrenergic receptor (Homo sapiens) (UniProt P35348).
T6 sequence (whole entry): T3 sequence (P35348 whole entry)
The experiment is described as follows: Antagonist activity at human adrenergic alpha1A receptor expressed in HEK293 cells assessed as [3H]inositol phosphate formation at 10 uM by scintillation counting. Type of experiment: functional, cell-based. In short, it runs like this: as §2

For experiment [7], the target named is T2, Alpha-1B adrenergic receptor. As to the kind of experiment: Antagonist activity against human cloned adrenergic Alpha-1B receptor expressed in HEK293 cells assessed as inhibition of norepinephrine-induced [3H]inositol phosphate hydrolysis by scintillation counting. The format is functional, cell-based. In short, it runs like this: (§3)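 HEK293 cells stably transfected with human α1A-, α1B- or α1D-AR cDNA were prelabelled with myo-[3H]inositol, then given Krebs Ringer bicarbonate buffer with LiCl. Cells were incubated 60 min with or without NE and graded compound concentrations. The reaction was stopped with 20 mM formic acid. [3H]InsPs were isolated by anion exchange and counted by scintillation. Values (±SE) came from concentration-response inhibition curves.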

The target in experiment [8] is T3, Alpha-1A adrenergic receptor. As to the kind of experiment: Antagonist activity at human adrenergic alpha1A receptor expressed in HEK293 cells assessed as inhibition of norepinephrine-induced [3H]inositol phosphate hydrolysis by scintillation counting. Type of experiment: functional, cell-based. An outline of the steps:
as §3

For experiment [9], the target named is T1, Alpha-1D adrenergic receptor. As to the kind of experiment: Antagonist activity against human cloned adrenergic Alpha-1D receptor expressed in HEK293 cells assessed as inhibition of norepinephrine-induced [3H]inositol phosphate hydrolysis by scintillation counting. Type of experiment: functional, cell-based. An outline of the steps: as §3
In experiment [10] the target is T2, Alpha-1B adrenergic receptor. As to the kind of experiment: Binding affinity to adrenergic Alpha-1B receptor. In short, it runs like this: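 Human α1B-adrenoceptor stably expressed in HEK293 cells, transfected with a pRSVICAT vector and selected with geneticin. Membranes were prepared by scraping cells, homogenizing them and centrifuging at 30,000 × g for 10 min. Values are pKi, mean ± SE of three experiments run in duplicate.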

As to `O=C1CC(c2ccccc2)CC(=O)N1CCCCN1CCN(c2ccccc2Cl)CC1`, the Ki in experiment [1] is 0.0339 µM; in [2], 0.0302 µM; in experiment [3], 0.0158 µM.
On the same counts, the results for `COc1ccccc1N1CCN(CCCN2C(=O)CC3(CCc4ccccc43)CC2=O)CC1` are 0.0759 µM, 0.234 µM and 0.0631 µM.
The matching figures for `COc1ccccc1N1CCN(CCCN2C(=O)CC(c3ccccc3)CC2=O)CC1`: 0.0457 µM, 0.112 µM and 0.0468 µM.
On the same counts, the results for `COc1ccccc1N1CCN(CCCCCN2C(=O)CC(c3ccccc3)CC2=O)CC1` are 0.0309 µM, 0.0977 µM and 0.0219 µM.
In the case of `COc1ccccc1N1CCN(CCCN2C(=O)CC(c3ccc(Cl)cc3)CC2=O)CC1`, the Ki is 0.0692 µM in experiment [1], 0.126 µM in experiment [2] and 0.0282 µM in [3].
As to `COc1ccccc1N1CCN(CCCCN2C(=O)CC3(CCc4ccccc43)CC2=O)CC1`, the Ki in experiment [1] is 0.0162 µM; in [2], 0.0724 µM; in [3], 0.00977 µM; in experiment [7], 0.02 µM; in experiment [8] it was 0.01 µM; in experiment [9] it was 0.00501 µM. The outcome in experiment [4], in experiment [5] and in experiment [6] was inactive.
For `O=C1CC(c2ccccc2)CC(=O)N1CCN1CCN(c2ccccc2Cl)CC1`, the Ki in experiment [1] is 0.631 µM; in experiment [2], 2.24 µM; in [3] it was 3.24 µM.
In the case of `COc1ccccc1N1CCN(CCCCN2C(=O)CC(C)(c3ccccc3)CC2=O)CC1`, the inhibitory constant (Ki) in [1] was 0.0145 µM; in experiment [2], 0.0562 µM; in experiment [3], 0.0224 µM; in [7], 0.00794 µM; in [8], 0.0316 µM; in experiment [9] it was 0.000501 µM. The outcome in experiment [4], in [5] and in experiment [6] was inactive.
As for `COc1ccccc1N1CCN(CCCN2C(=O)CC(C)(c3ccccc3)CC2=O)CC1`, the Ki in experiment [1] is 0.0513 µM; in experiment [2] it was 0.129 µM; in experiment [3] it was 0.0102 µM.
Consider `COc1ccccc1N1CCN(CCCCN2C(=O)CC(c3ccc([N+](=O)[O-])cc3)CC2=O)CC1`, for which the Ki was 0.0537 µM in experiment [1], 0.209 µM in experiment [2] and 0.0209 µM in [3].
Take `COc1ccccc1N1CCN(CCCCN2C(=O)CC(c3ccc(Cl)cc3)CC2=O)CC1`: the Ki in experiment [1] is 0.0724 µM; in [2] it was 0.245 µM; in [3], 0.0676 µM.
On the same counts, the results for `COc1ccccc1N1CCN(CCN2C(=O)CC(c3ccccc3)CC2=O)CC1` are 1.32 µM, 7.41 µM and 3.47 µM.
On the same counts, the results for `COc1ccc(Cl)cc1N1CCN(CCCCN2C(=O)CC(c3ccccc3)CC2=O)CC1` are 0.0389 µM, 0.107 µM and 0.0363 µM.
For `COc1ccccc1N1CCN(CCN2C(=O)CC3(CCCC3)CC2=O)CC1`, in experiment [10], the Ki is 0.0501 µM.
With `COc1ccc(Cl)cc1N1CCN(CCCN2C(=O)CC(C)(c3ccccc3)CC2=O)CC1`, the Ki was 0.0977 µM in experiment [1], 0.195 µM in [2] and 0.0347 µM in experiment [3].
In the case of `COc1ccccc1N1CCN(CCN2C(=O)CC3(CCc4ccccc43)CC2=O)CC1`, the Ki was 0.912 µM in experiment [1], 5.01 µM in [2] and 3.39 µM in experiment [3].
`COc1ccccc1N1CCN(CCn2c(=O)[nH]c3c([nH]c4ccccc43)c2=O)CC1` yielded a pKi in experiment [3] (hek293) of 9.57.
On to `COc1ccccc1N1CCN(CCN2C(=O)CC(c3ccc(Cl)cc3)CC2=O)CC1`, for which the Ki is 0.692 µM in experiment [1], 0.112 µM in experiment [2] and 1.7 µM in experiment [3].
On the same counts, the results for `O=C1CC(c2ccccc2)CC(=O)N1CCCN1CCN(c2ccccc2Cl)CC1` are 0.0437 µM, 0.112 µM and 0.0479 µM.
On the same counts, the results for `O=C1CC(c2ccc(Cl)cc2)CC(=O)N1CCN1CCN(c2ccccc2Cl)CC1` are 1.51 µM, 10 µM and 6.92 µM.
For the molecule `COc1ccccc1N1CCN(CCCCN2C(=O)CC(c3ccccc3)CC2=O)CC1`, the Ki in experiment [1] was 0.0158 µM; in experiment [2], 0.024 µM; in experiment [3] it was 0.00182 µM; in experiment [7] it was 0.00398 µM; in experiment [8], 0.00251 µM; in [9] it was 0.002 µM. Further, the result in experiment [4], in experiment [5] and in [6] was inactive.
Molecule `CC(C)(C)c1ccc(N2CCN(CCn3c(=O)[nH]c4c([nH]c5ccccc54)c3=O)CC2)cc1` yielded a pKi in experiment [1] (hek293) of 7.7.
Consider `COc1ccc(Cl)cc1N1CCN(CCCN2C(=O)CC(c3ccccc3)CC2=O)CC1`, for which the inhibition constant (Ki) in experiment [1] was 0.389 µM; in experiment [2], 0.331 µM; in [3], 0.191 µM.
For `O=C1CC(c2ccc(Cl)cc2)CC(=O)N1CCCN1CCN(c2ccccc2Cl)CC1`, the Ki was 0.0631 µM in [1], 0.135 µM in experiment [2] and 0.049 µM in [3].
On the same counts, the results for `COc1ccccc1N1CCN(CCCN2C(=O)CC(c3ccc([N+](=O)[O-])cc3)CC2=O)CC1` are 0.0676 µM, 0.129 µM and 0.0141 µM.
On the same counts, the results for `COc1ccc(Cl)cc1N1CCN(CCCCN2C(=O)CC(C)(c3ccccc3)CC2=O)CC1` are 0.0776 µM, 0.151 µM and 0.0955 µM.
